Data published in ChEMBL document CHEMBL1130749, “Inhibitors of the chymotrypsin-like activity of proteasome based on di- and tri-peptidyl alpha-keto aldehydes (glyoxals)” (Bioorg Med Chem Lett, 1998).
Peptide text beside a SMILES is read from it. * marks the point of attachment. Cbz = O=C(OCc1ccccc1)*

Assays:
[1] = molecular target: Proteasome; test: Inhibitory constant for the inactivation of the chymotrypsin like activity of proteasome from human red blood corpuscles was determined; type: subcellular
Method in brief: (§1)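 Proteasome isolated from human erythrocytes by a previously described procedure. Its chymotrypsin-like activity was followed by hydrolysis of the fluorogenic substrate Suc-Leu-Leu-Val-Tyr-NHMec. Inhibition was treated as slow-binding, with a fast EI complex forming first and then isomerising to a tight EI*. Ki* was obtained from the final steady-state rates using a rearranged competitive-inhibition equation.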

[2] = test system: Proteasome; test: Inhibitory constant for the inactivation of the chymotrypsin like activity of proteasome from human red blood corpuscles was determined; NI means no inhibition; type: subcellular; method in brief: as §1

SMILES | Ki [1] [nM] | Ki [2]
CC(C)C[C@H](NC(=O)[C@H](C)NC(=O)OCc1ccccc1)C(=O)C=O | 3860 | 
CC(=O)N[C@@H](C(=O)N[C@@H](CC(C)C)C(=O)N[C@@H](CCCCN)C(=O)C=O)C(C)C |  | Not Active
CC(C)[C@H](NC(=O)OCc1ccccc1)C(=O)N[C@@H](Cc1ccccc1)C(=O)C=O | 2050 | 
O=CC(=O)[C@H](Cc1ccccc1)NC(=O)[C@@H]1CCCN1C(=O)OCc1ccccc1 |  | Not Active
CC(C)C[C@H](NC(=O)[C@H](CC(C)C)NC(=O)[C@@H](CC(C)C)NC(=O)c1ccccc1)C(=O)C=O | 3.7 | 
CC(C)C[C@H](NC(=O)OCc1ccccc1)C(=O)N[C@@H](Cc1ccccc1)C(=O)C=O | 1400 | 
CC(C)C[C@H](NC(=O)[C@@H](CC(C)C)NC(=O)OCc1ccccc1)C(=O)N[C@@H](Cc1ccc(O)cc1)C(=O)C=O | 3.1 | 
C[C@H](NC(=O)OCc1ccccc1)C(=O)N[C@@H](Cc1ccccc1)C(=O)C=O | 9200 | 
CC(=O)N[C@@H](CCCN=C(N)N)C(=O)N[C@@H](CCCN=C(N)N)C(=O)C=O |  | Not Active
CC(C)C[C@@H](C=O)NC(=O)[C@H](CC(C)C)NC(=O)[C@H](CC(C)C)NC(=O)OCc1ccccc1 [MG-132] (Cbz-Leu-Leu-Leu-aldehyde) | 4 | 
